In ChEMBL document CHEMBL1155234, “Dialkylamino and nitrogen heterocyclic analogues of hexadecylphosphocholine and cetyltrimetylammonium bromide: effect of phosphate group and environment of the ammonium cation on their biological activity” (Eur J Med Chem, 2009):
In brackets after ≈: the same amount, converted by molar mass.

What was measured:
A549 = experiment: Cytotoxicity against human A549 cells after 72 hrs by MTT assay; assay type: functional, cell-based; conditions: A549, 72 h
Outline: (§1)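 MTT end-point assay. Cells were exposed to compound at 1×10^-4 to 1×10^-8 mol l⁻¹ final for 72 h. Seeding was 3×10^3 cells ml⁻¹ for A-549, MCF-7 and MDA-MB-231; 5×10^3 for HeLa; 1×10^4 for Jurkat and CCRF-CEM. Media were DMEM/10% FCS (A-549, MCF-7, MDA-MB-231) or RPMI-HEPES/10% FCS (others). Formazan was dissolved in SDS for 12 h and read at 540 nm against untreated control, in triplicate. IC50 was curve-fitted.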

Acanthamoeba lugdunensis = experiment: Trophocidal activity against Acanthamoeba lugdunensis assessed as viability for 14 days by trypan blue exclusion assay; assay type: functional
Outline: (§2)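 Trophozoites were grown axenically in PYG medium and seeded at 2×10^5 cells ml⁻¹ (100 µl), then mixed with compound in PYG at 37 °C. APCs were tested at 25–800 µM (six levels) and QUATs at 7.25–100 µM (five levels). Viability was scored by trypan blue exclusion. Eradication was confirmed by transfer to fresh PYG with growth monitored for 14 days. MTC was the lowest concentration giving 100% eradication.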

[1] = Toxicity in human erythrocytes assessed as hemolysis after 1 hr; assay type: cell-based, Erythrocyte
Outline: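 Citrated human blood erythrocytes were washed three times in Ca/Mg-free PBS (2000g, 10 min) and resuspended in glucose-containing phosphate buffer, pH 7.4. They were diluted 1:10 into compound-containing buffer to a final 6.7–6.8×10^7 cells ml⁻¹ and incubated 1 h at 37 °C with shaking. After centrifugation, supernatant absorbance at 542 nm was compared with fully lysed controls (CTAB).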

Jurkat = experiment: Cytotoxicity against human Jurkat cells after 72 hrs by MTT assay; assay type: functional, cell-based; outline: as §1
Candida albicans = experiment: Antifungal activity against Candida albicans CCM 8186 assessed as inhibition of colony formation after 24 hrs; assay type: functional
Outline: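 C. albicans came from 24-h Sabouraud agar cultures and was suspended at 5×10^5 cells ml⁻¹ in physiological solution pH 7.2, adjusted to A540 = 0.35. It was mixed with aqueous compound and double-concentrated Sabouraud medium and incubated 24 h at 37 °C. Each well was then subcultured on Sabouraud agar for 24 h at 37 °C. MFC was the lowest concentration giving no colonies.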

HeLa = experiment: Cytotoxicity against human HeLa cells after 72 hrs by MTT assay; assay type: functional, cell-based; outline: as §1
MDA-MB-231 = experiment: Cytotoxicity against human MDA-MB-231 cells after 72 hrs by MTT assay; assay type: functional, cell-based; conditions: MDA-MB-231, 72 h; outline: as §1
CCRF-CEM = experiment: Cytotoxicity against human CCRF-CEM cells after 72 hrs by MTT assay; assay type: functional, cell-based; outline: as §1
MCF7 = experiment: Cytotoxicity against human MCF7 cells after 72 hrs by MTT assay; assay type: functional, cell-based; conditions: MCF7, 72 h; outline: as §1
Acanthamoeba castellanii = experiment: Trophocidal activity against Acanthamoeba castellanii 1BU assessed as viability for 14 days by trypan blue exclusion assay; assay type: functional; outline: as §2
Acanthamoeba lenticulata = experiment: Trophocidal activity against Acanthamoeba lenticulata 72/2 assessed as viability for 14 days by trypan blue exclusion assay; assay type: functional; outline: as §2
Acanthamoeba polyphaga = experiment: Trophocidal activity against Acanthamoeba polyphaga 5SU assessed as viability for 14 days by trypan blue exclusion assay; assay type: functional; outline: as §2

`CCCCCCCCCCCCCCCCOP(=O)([O-])OCC[N+](C)(CCC)CCC` showed an IC50 (A549) of 55 µM, an MTC (Acanthamoeba lugdunensis) of 400 µM and an EC50 at 1 hr [1] of 30 µM. For the same compound, the IC50 (Jurkat) was 28.6 µM, the MFC (Candida albicans; CCM 8186, 24 h) was 16 µM (≈ 7.42 µg/mL) and the IC50 (HeLa) was 55 µM. For the same compound, the IC50 (MDA-MB-231) was 40.6 µM, the IC50 (CCRF-CEM) was 19.2 µM and the IC50 (MCF7) was 50.6 µM.

For `CCCCCCCCCCCCCCCCOP(=O)([O-])OCC[N+]1(C)CCCC1`, the IC50 (A549) was 53.2 µM, the MTC (Acanthamoeba lugdunensis) was 200 µM and the EC50 at 1 hr [1] was 30 µM. It also gave an IC50 (Jurkat) of 10 µM, an MFC (Candida albicans; CCM 8186, 24 h) of 8 µM (≈ 3.47 µg/mL) and an IC50 (HeLa) of 46.2 µM. For the same compound, the IC50 (MDA-MB-231) was 37.9 µM, the IC50 (CCRF-CEM) was 9.3 µM and the IC50 (MCF7) was 39.3 µM.

Compound `CCCCCCCCCCCCCCCC[N+]1(C)CCOCC1.[Br-]` has an IC50 (A549) of 0.87 µM, an MTC (Acanthamoeba lugdunensis) of 50 µM and an EC50 at 1 hr [1] of 45 µM. The IC50 (Jurkat) was 3.57 µM, the MFC (Candida albicans; CCM 8186, 24 h) was 24 µM and the IC50 (HeLa) was 5.61 µM. The IC50 (MDA-MB-231) was 5.75 µM, the IC50 (CCRF-CEM) was 4.16 µM and the IC50 (MCF7) was 0.89 µM.

With `CCCCCCCCCCCCCCCCOP(=O)([O-])OCC[N+]1(C)CCCCCCC1` the IC50 (A549) was 55 µM, the MTC (Acanthamoeba lugdunensis) was 50 µM and the EC50 at 1 hr [1] was 30 µM. It also gave an IC50 (Jurkat) of 38.6 µM, an MFC (Candida albicans; CCM 8186, 24 h) of 8 µM (≈ 3.81 µg/mL) and an IC50 (HeLa) of 55 µM. The IC50 (MDA-MB-231) was 45.6 µM, the IC50 (CCRF-CEM) was 43.8 µM and the IC50 (MCF7) was 53.3 µM.

For `CCCCCCCCCCCCCCCCOP(=O)([O-])OCC[N+]1(C)CCCCC1`, the IC50 (A549) was > 100 µM, the MTC (Acanthamoeba lugdunensis) was 200 µM and the EC50 at 1 hr [1] was 25 µM. For the same compound, the IC50 (Jurkat) was 14 µM, the MFC (Candida albicans; CCM 8186, 24 h) was 8 µM (≈ 3.58 µg/mL) and the IC50 (HeLa) was 57.2 µM. For the same compound, the IC50 (MDA-MB-231) was 51.7 µM, the IC50 (CCRF-CEM) was 11.2 µM and the IC50 (MCF7) was 54.8 µM.

`CCCCCCCCCCCCCCCC[N+](C)(CCCC)CCCC.[Br-]` showed an IC50 (A549) of 0.64 µM, an MTC (Acanthamoeba lugdunensis) of 25 µM and an EC50 at 1 hr [1] of 25 µM. It also gave an IC50 (Jurkat) of 0.76 µM, an MFC (Candida albicans; CCM 8186, 24 h) of 9 µM and an IC50 (HeLa) of 0.9 µM. It also gave an IC50 (MDA-MB-231) of 2.55 µM, an IC50 (CCRF-CEM) of 0.91 µM and an IC50 (MCF7) of 0.68 µM.

In the case of `CCCCCCCCCCCCCCCC[N+](C)(CC)CC.[Br-]`, the IC50 (A549) is reported as 0.62 µM, the MTC (Acanthamoeba lugdunensis) is reported as 25 µM and the EC50 at 1 hr [1] is reported as 40 µM. For the same compound, the IC50 (Jurkat) was 0.8 µM, the MFC (Candida albicans; CCM 8186, 24 h) was 10 µM and the IC50 (HeLa) was 1.38 µM. The IC50 (MDA-MB-231) was 4.9 µM, the IC50 (CCRF-CEM) was 2.1 µM and the IC50 (MCF7) was 0.65 µM.

Compound `CCCCCCCCCCCCCCCC[N+](C)(CCC)CCC.[Br-]` has an IC50 (A549) of 0.75 µM, an MTC (Acanthamoeba lugdunensis) of 25 µM and an EC50 at 1 hr [1] of 30 µM. It also gave an IC50 (Jurkat) of 0.85 µM, an MFC (Candida albicans; CCM 8186, 24 h) of 19 µM and an IC50 (HeLa) of 1.68 µM. It also gave an IC50 (MDA-MB-231) of 4.27 µM, an IC50 (CCRF-CEM) of 1.96 µM and an IC50 (MCF7) of 0.8 µM.

`CCCCCCCCCCCCCCCC[N+]1(C)CCCC1.[Br-]` gave an IC50 (A549) of 0.53 µM, an MTC (Acanthamoeba lugdunensis) of 12.5 µM and an EC50 at 1 hr [1] of 35 µM. For the same compound, the IC50 (Jurkat) was 0.82 µM, the MFC (Candida albicans; CCM 8186, 24 h) was 10 µM and the IC50 (HeLa) was 2.29 µM. It also gave an IC50 (MDA-MB-231) of 3.8 µM, an IC50 (CCRF-CEM) of 1.35 µM and an IC50 (MCF7) of 0.62 µM.

Work on `CCCCCCCCCCCCCCCC[N+]1(C)CCCCCCC1.[Br-]` yielded an IC50 (A549) of 0.85 µM, an MTC (Acanthamoeba lugdunensis) of 12.5 µM and an EC50 at 1 hr [1] of 30 µM. For the same compound, the IC50 (Jurkat) was 0.78 µM, the MFC (Candida albicans; CCM 8186, 24 h) was 9 µM and the IC50 (HeLa) was 1.43 µM. For the same compound, the IC50 (MDA-MB-231) was 4.12 µM, the IC50 (CCRF-CEM) was 1 µM and the IC50 (MCF7) was 0.94 µM.

With Cetyltrimethylammonium bromide the MTC (Acanthamoeba lugdunensis) was 25 µM and the MFC (Candida albicans) was 21 µM.

`CCCCCCCCCCCCCCCCOP(=O)([O-])OCC[N+](C)(CC)CC` gave an IC50 (A549) of 59.4 µM, an MTC (Acanthamoeba lugdunensis) of 200 µM and an EC50 at 1 hr [1] of 30 µM. For the same compound, the IC50 (Jurkat) was 19.6 µM, the MFC (Candida albicans; CCM 8186, 24 h) was 4 µM (≈ 1.74 µg/mL) and the IC50 (HeLa) was 49.4 µM. The IC50 (MDA-MB-231) was 34.4 µM, the IC50 (CCRF-CEM) was 9 µM and the IC50 (MCF7) was 53.7 µM.

In the case of `CCCCCCCCCCCCCCCCOP(=O)([O-])OCC[N+](C)(C)C` [MILTEFOSINE], the MTC (Acanthamoeba castellanii) is reported as 31.25 µM, the IC50 (A549) is reported as 44.7 µM and the MTC (Acanthamoeba lugdunensis) is reported as 400 µM. It also gave an MTC (Acanthamoeba lenticulata) of 20 µM, an EC50 at 1 hr [1] of 30 µM and an IC50 (Jurkat) of 10 µM. For the same compound, the MFC (Candida albicans; CCM 8186, 24 h) was 4 µM (≈ 1.63 µg/mL), the MTC (Acanthamoeba polyphaga) was 31.25 µM and the IC50 (HeLa) was 41.6 µM. For the same compound, the IC50 (MDA-MB-231) was 37.6 µM, the IC50 (CCRF-CEM) was 13.5 µM and the IC50 (MCF7) was 39.2 µM.

Compound `CCCCCCCCCCCCCCCCOP(=O)([O-])OCC[N+]1(C)CCOCC1` has an IC50 (A549) of 42 µM, an MTC (Acanthamoeba lugdunensis) of 200 µM and an EC50 at 1 hr [1] of 30 µM. The IC50 (Jurkat) was 7.7 µM, the MFC (Candida albicans; CCM 8186, 24 h) was 8 µM (≈ 3.6 µg/mL) and the IC50 (HeLa) was 21.7 µM. The IC50 (MDA-MB-231) was 11.4 µM, the IC50 (CCRF-CEM) was 8.25 µM and the IC50 (MCF7) was 22.4 µM.

`CCCCCCCCCCCCCCCC[N+]1(C)CCCCC1.[Br-]` gave an IC50 (A549) of 0.63 µM, an MTC (Acanthamoeba lugdunensis) of 12.5 µM and an EC50 at 1 hr [1] of 35 µM. It also gave an IC50 (Jurkat) of 0.72 µM, an MFC (Candida albicans; CCM 8186, 24 h) of 10 µM and an IC50 (HeLa) of 1.47 µM. It also gave an IC50 (MDA-MB-231) of 3.86 µM, an IC50 (CCRF-CEM) of 0.92 µM and an IC50 (MCF7) of 0.59 µM.

`CCCCCCCCCCCCCCCCOP(=O)([O-])OCC[N+]1(C)CCCCCC1` gave an IC50 (A549) of 55.1 µM, an MTC (Acanthamoeba lugdunensis) of 50 µM and an EC50 at 1 hr [1] of 25 µM. The IC50 (Jurkat) was 18.2 µM, the MFC (Candida albicans; CCM 8186, 24 h) was 8 µM (≈ 3.69 µg/mL) and the IC50 (HeLa) was 53.1 µM. For the same compound, the IC50 (MDA-MB-231) was 49.8 µM, the IC50 (CCRF-CEM) was 9.8 µM and the IC50 (MCF7) was 51.5 µM.

Work on `CCCCCCCCCCCCCCCC[N+]1(C)CCCCCC1.[Br-]` yielded an IC50 (A549) of 0.67 µM, an MTC (Acanthamoeba lugdunensis) of 12.5 µM and an EC50 at 1 hr [1] of 35 µM. It also gave an IC50 (Jurkat) of 0.8 µM, an MFC (Candida albicans; CCM 8186, 24 h) of 9 µM and an IC50 (HeLa) of 1.82 µM. It also gave an IC50 (MDA-MB-231) of 2.84 µM, an IC50 (CCRF-CEM) of 1 µM and an IC50 (MCF7) of 0.72 µM.
